In ChEMBL document CHEMBL2375313, “Synthesis, in vitro antitumor evaluation and DNA-binding study of novel tetrahydroquinolines and some derived tricyclic and tetracyclic ring systems” (Eur J Med Chem, 2013):

Legend:
Format in all cases: functional
HOP-92 = assay: Cytotoxicity against human HOP92 cells assessed as growth inhibition at 10 uM after 48 hrs by sulphorhodamine B assay; details: HOP-92, 48 h, read-out: GI
How it was run: (§1)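 NCI-60 one-dose screen per the NCI Drug Evaluation Branch protocol. Cells given a single 10 µM concentration with 48 h continuous exposure. Growth estimated by sulphorhodamine B protein assay. Result expressed as percentage growth inhibition relative to untreated growth.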

NCI-H23 = assay: Cytotoxicity against human NCI-H23 cells assessed as growth inhibition at 10 uM after 48 hrs by sulphorhodamine B assay; details: NCI-H23, 48 h, read-out: GI; how it was run: as §1
[1] = Cytotoxicity against human EKVX cells assessed as growth inhibition at 10 uM after 48 hrs by sulphorhodamine B assay; details: read-out: GI; how it was run: as §1
A549 = assay: Cytotoxicity against human A549 cells assessed as growth inhibition at 10 uM after 48 hrs by sulphorhodamine B assay; details: A549, 48 h, read-out: GI; how it was run: as §1
NCI/ADR-RES = assay: Cytotoxicity against human NCI/ADR-RES cells assessed as growth inhibition at 10 uM after 48 hrs by sulphorhodamine B assay; details: read-out: GI; how it was run: as §1
SNB-75 = assay: Cytotoxicity against human SNB75 cells assessed as growth inhibition at 10 uM after 48 hrs by sulphorhodamine B assay; details: SNB-75, 48 h, read-out: GI; how it was run: as §1
U-251 = assay: Cytotoxicity against human U251 cells assessed as growth inhibition at 10 uM after 48 hrs by sulphorhodamine B assay; details: U-251, 48 h, read-out: GI; how it was run: as §1
SNB-19 = assay: Cytotoxicity against human SNB19 cells assessed as growth inhibition at 10 uM after 48 hrs by sulphorhodamine B assay; details: SNB-19, 48 h, read-out: GI; how it was run: as §1
SF-295 = assay: Cytotoxicity against human SF295 cells assessed as growth inhibition at 10 uM after 48 hrs by sulphorhodamine B assay; details: SF-295, 48 h, read-out: GI; how it was run: as §1
DU-145 = assay: Cytotoxicity against human DU145 cells assessed as growth inhibition at 10 uM after 48 hrs by sulphorhodamine B assay; details: DU-145, 48 h, read-out: GI; how it was run: as §1
SF-268 = assay: Cytotoxicity against human SF268 cells assessed as growth inhibition at 10 uM after 48 hrs by sulphorhodamine B assay; details: SF-268, 48 h, read-out: GI; how it was run: as §1
PC-3 = assay: Cytotoxicity against human PC3 cells assessed as growth inhibition at 10 uM after 48 hrs by sulphorhodamine B assay; details: PC-3, 48 h, read-out: GI; how it was run: as §1
UACC-62 = assay: Cytotoxicity against human UACC62 cells assessed as growth inhibition at 10 uM after 48 hrs by sulphorhodamine B assay; details: UACC-62, 48 h, read-out: GI; how it was run: as §1
SK-MEL-2 = assay: Cytotoxicity against human SK-MEL-2 cells assessed as growth inhibition at 10 uM after 48 hrs by sulphorhodamine B assay; details: SK-MEL-2, 48 h, read-out: GI; how it was run: as §1
SK-MEL-5 = assay: Cytotoxicity against human SK-MEL-5 cells assessed as growth inhibition at 10 uM after 48 hrs by sulphorhodamine B assay; details: SK-MEL-5, 48 h, read-out: GI; how it was run: as §1
M14 = assay: Cytotoxicity against human M14 cells assessed as growth inhibition at 10 uM after 48 hrs by sulphorhodamine B assay; details: M14, 48 h, read-out: GI; how it was run: as §1
LOX IMVI = assay: Cytotoxicity against human LOXIMVI cells assessed as growth inhibition at 10 uM after 48 hrs by sulphorhodamine B assay; details: read-out: GI; how it was run: as §1
UO-31 = assay: Cytotoxicity against human UO31 cells assessed as growth inhibition at 10 uM after 48 hrs by sulphorhodamine B assay; details: UO-31, 48 h, read-out: GI; how it was run: as §1
CAKI-1 = assay: Cytotoxicity against human Caki1 cells assessed as growth inhibition at 10 uM after 48 hrs by sulphorhodamine B assay; details: CAKI-1, 48 h, read-out: GI; how it was run: as §1
RXF 393 = assay: Cytotoxicity against human RXF393 cells assessed as growth inhibition at 10 uM after 48 hrs by sulphorhodamine B assay; details: RXF 393, 48 h, read-out: GI; how it was run: as §1
ACHN = assay: Cytotoxicity against human ACHN cells assessed as growth inhibition at 10 uM after 48 hrs by sulphorhodamine B assay; details: read-out: GI; how it was run: as §1
SR = assay: Cytotoxicity against human SR cells assessed as growth inhibition at 10 uM after 48 hrs by sulphorhodamine B assay; details: read-out: GI; how it was run: as §1
A498 = assay: Cytotoxicity against human A498 cells assessed as growth inhibition at 10 uM after 48 hrs by sulphorhodamine B assay; details: A498, 48 h, read-out: GI; how it was run: as §1
RPMI-8226 = assay: Cytotoxicity against human RPMI8226 cells assessed as growth inhibition at 10 uM after 48 hrs by sulphorhodamine B assay; details: RPMI-8226, 48 h, read-out: GI; how it was run: as §1
MOLT-4 = assay: Cytotoxicity against human MOLT4 cells assessed as growth inhibition at 10 uM after 48 hrs by sulphorhodamine B assay; details: MOLT-4, 48 h, read-out: GI; how it was run: as §1
K562 = assay: Cytotoxicity against human K562 cells assessed as growth inhibition at 10 uM after 48 hrs by sulphorhodamine B assay; details: K562, 48 h, read-out: GI; how it was run: as §1
HL-60(TB) = assay: Cytotoxicity against human HL-60(TB) cells assessed as growth inhibition at 10 uM after 48 hrs by sulphorhodamine B assay; details: HL-60, 48 h, read-out: GI
How it was run: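 NCI-60 one-dose primary screen run to the Drug Evaluation Branch protocol. Cells are exposed to a single 10 µM concentration for 48 h continuously, and growth is read by SRB protein assay. Data are reported as percent growth of treated cells, expressed as % growth inhibition.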

SK-OV-3 = assay: Cytotoxicity against human SKOV3 cells assessed as growth inhibition at 10 uM after 48 hrs by sulphorhodamine B assay; details: SK-OV-3, 48 h, read-out: GI; how it was run: as §1
CCRF-CEM = assay: Cytotoxicity against human CCRF-CEM cells assessed as growth inhibition at 10 uM after 48 hrs by sulphorhodamine B assay; details: read-out: GI; how it was run: as §1
OVCAR-5 = assay: Cytotoxicity against human OVCAR5 cells assessed as growth inhibition at 10 uM after 48 hrs by sulphorhodamine B assay; details: OVCAR-5, 48 h, read-out: GI; how it was run: as §1
OVCAR-4 = assay: Cytotoxicity against human OVCAR4 cells assessed as growth inhibition at 10 uM after 48 hrs by sulphorhodamine B assay; details: OVCAR-4, 48 h, read-out: GI; how it was run: as §1
IGROV-1 = assay: Cytotoxicity against human IGROV1 cells assessed as growth inhibition at 10 uM after 48 hrs by sulphorhodamine B assay; details: IGROV-1, 48 h, read-out: GI; how it was run: as §1
T47D = assay: Cytotoxicity against human T47D cells assessed as growth inhibition at 10 uM after 48 hrs by sulphorhodamine B assay; details: read-out: GI; how it was run: as §1
Hs-578T = assay: Cytotoxicity against human Hs578T cells assessed as growth inhibition at 10 uM after 48 hrs by sulphorhodamine B assay; details: read-out: GI; how it was run: as §1
NCI-H522 = assay: Cytotoxicity against human NCI-H522 cells assessed as growth inhibition at 10 uM after 48 hrs by sulphorhodamine B assay; details: NCI-H522, 48 h, read-out: GI; how it was run: as §1
HT-29 = assay: Cytotoxicity against human HT-29 cells assessed as growth inhibition at 10 uM after 48 hrs by sulphorhodamine B assay; details: HT-29, 48 h, read-out: GI; how it was run: as §1
MCF7 = assay: Cytotoxicity against human MCF7 cells assessed as growth inhibition at 10 uM after 48 hrs by sulphorhodamine B assay; details: MCF7, 48 h, read-out: GI; how it was run: as §1
MDA-MB-435 = assay: Cytotoxicity against human MDA-MB-435 cells assessed as growth inhibition at 10 uM after 48 hrs by sulphorhodamine B assay; details: MDA-MB-435, 48 h, read-out: GI; how it was run: as §1
HCT-15 = assay: Cytotoxicity against human HCT15 cells assessed as growth inhibition at 10 uM after 48 hrs by sulphorhodamine B assay; details: HCT-15, 48 h, read-out: GI; how it was run: as §1
MDA-MB-468 = assay: Cytotoxicity against human MDA-MB-468 cells assessed as growth inhibition at 10 uM after 48 hrs by sulphorhodamine B assay; details: MDA-MB-468, 48 h, read-out: GI; how it was run: as §1
HCT-116 = assay: Cytotoxicity against human HCT116 cells assessed as growth inhibition at 10 uM after 48 hrs by sulphorhodamine B assay; details: HCT-116, 48 h, read-out: GI; how it was run: as §1

With `COc1ccc(-c2c3c(nc4ncn5ncnc5c24)C(C)CCC3)cc1` (stereo unspecified) the inhibition of growth at 10 µM (HOP-92) was < 10%, the inhibition of growth at 10 µM (NCI-H23) was < 10% and the inhibition of growth at 10 µM [1] was < 10%. The inhibition of growth at 10 µM (A549) was < 10%, the inhibition of growth at 10 µM (NCI/ADR-RES) was < 10% and the inhibition of growth at 10 µM (SNB-75) was < 10%. For the same compound, the inhibition of growth at 10 µM (U-251) was < 10%, the inhibition of growth at 10 µM (SNB-19) was < 10% and the inhibition of growth at 10 µM (SF-295) was < 10%. The inhibition of growth at 10 µM (DU-145) was < 10%, the inhibition of growth at 10 µM (SF-268) was < 10% and the inhibition of growth at 10 µM (PC-3) was 13%. The inhibition of growth at 10 µM (UACC-62) was 18.3%, the inhibition of growth at 10 µM (SK-MEL-2) was < 10% and the inhibition of growth at 10 µM (SK-MEL-5) was < 10%. The inhibition of growth at 10 µM (M14) was < 10%, the inhibition of growth at 10 µM (LOX IMVI) was 15% and the inhibition of growth at 10 µM (UO-31) was < 10%. For the same compound, the inhibition of growth at 10 µM (CAKI-1) was < 10%, the inhibition of growth at 10 µM (RXF 393) was < 10% and the inhibition of growth at 10 µM (ACHN) was < 10%. It also gave an inhibition of growth at 10 µM (SR) of 17.8%, an inhibition of growth at 10 µM (A498) of 13.5% and an inhibition of growth at 10 µM (RPMI-8226) of 31%. The inhibition of growth at 10 µM (MOLT-4) was 19%, the inhibition of growth at 10 µM (K562) was < 10% and the inhibition of growth at 10 µM (HL-60(TB)) was < 10%. For the same compound, the inhibition of growth at 10 µM (SK-OV-3) was < 10%, the inhibition of growth at 10 µM (CCRF-CEM) was < 10% and the inhibition of growth at 10 µM (OVCAR-5) was < 10%. The inhibition of growth at 10 µM (OVCAR-4) was < 10%, the inhibition of growth at 10 µM (IGROV-1) was 10.6% and the inhibition of growth at 10 µM (T47D) was < 10%. The inhibition of growth at 10 µM (Hs-578T) was < 10%, the inhibition of growth at 10 µM (NCI-H522) was < 10% and the inhibition of growth at 10 µM (HT-29) was < 10%. For the same compound, the inhibition of growth at 10 µM (MCF7) was < 10%, the inhibition of growth at 10 µM (MDA-MB-435) was < 10% and the inhibition of growth at 10 µM (HCT-15) was < 10%. For the same compound, the inhibition of growth at 10 µM (MDA-MB-468) was < 10% and the inhibition of growth at 10 µM (HCT-116) was < 10%.
